These results are taken from ChEMBL document CHEMBL1128448, “Synthesis and antifungal activity of new azole derivatives containing an N-acylmorpholine ring” (1995).

≈ marks a conversion by molar mass, not a printed value.

Assay [1] relates to Mus sp. Put plainly: In vivo evaluation of % survival rate after peroral administration on 5th day at dose 2.5 mg/kg. The note with it: for survival at 2.5 mg/kg: Mus sp., po. The format is functional.
Assay [2] relates to Mus sp. The experiment in a line: In vivo evaluation of % survival rate after peroral administration on 7th day at dose 1 mg/kg. The format is functional. Particulars: for Survival: route oral, 1 mg/kg.
The test system of assay [3] is Mus sp. Put plainly: In vivo evaluation of % survival rate after peroral administration on 7th day at dose 2.5 mg/kg. In kind it is functional. The note with it: for survival at 2.5 mg/kg: Mus sp., po.
Assay [4] concerns Mus sp. The experiment in a line: In vivo evaluation of % survival rate after peroral administration on 3rd day at dose 2.5 mg/kg. The format is functional. The note with it: for survival at 2.5 mg/kg: Mus sp., po.
For assay [5], the system named is Mus sp. Put plainly: In vivo evaluation of % survival rate after peroral administration on 9th day at dose 2.5 mg/kg. The format is functional. Particulars: for survival at 2.5 mg/kg: Mus sp., po.
The test system of assay [6] is Candida tropicalis. Put plainly: In vitro evaluation of minimum inhibitory concentration against Candida tropicalis 2.11. In kind it is functional. The procedure, abridged: (§1)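 Stocks are 800 μg/mL in 50% ethanol. Each plate gets 10 μL of inoculum at 10^5 cfu/mL. Incubation at 25 °C, 48 h for yeasts and 120 h for dermatophytes and molds. Organisms are ATCC strains or clinical isolates.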

The test system of assay [7] is Trichophyton rubrum. The experiment in a line: In vitro evaluation of minimum inhibitory concentration against Trichophyton rubrum 90. The format is functional. The procedure, abridged: as §1
Assay [8] relates to Rhodotorula mucilaginosa. Put plainly: In vitro evaluation of minimum inhibitory concentration against Rhodotorula rubra 16. The format is functional. The gist of the method:
as §1

Assay [9] concerns Mus sp. The experiment in a line: In vivo evaluation of % survival rate after peroral administration on 9th day at dose 1 mg/kg. The format is functional. The note with it: for Survival: route oral, 1 mg/kg.
Assay [10] deals with Mus sp. Put plainly: In vivo evaluation of % survival rate after peroral administration on 3rd day at dose 1 mg/kg. The format is functional. Particulars: for survival at 1 mg/kg: Mus sp., po.
Assay [11] has as its system Nannizzia gypsea. Put plainly: In vitro evaluation of minimum inhibitory concentration against Microsporum gypseum 22. In kind it is functional. The gist of the method:
as §1

In assay [12] the test system is Microsporum canis. Put plainly: In vitro evaluation of minimum inhibitory concentration against Microsporum canis 47. The format is functional. The procedure, abridged: as §1
Assay [13] concerns Pichia kudriavzevii. Put plainly: In vitro evaluation of minimum inhibitory concentration against Candida krusei 70. In kind it is functional. The gist of the method:
as §1

Assay [14] has as its system Kluyveromyces marxianus. Put plainly: In vitro evaluation of minimum inhibitory concentration against Candida pseudotropicalis 13. In kind it is functional. The gist of the method: as §1
The subject of assay [15] is Mus sp. The experiment in a line: In vivo evaluation of % survival rate after peroral administration on 5th day at dose 1 mg/kg. The format is functional. Particulars: for survival at 1 mg/kg: Mus sp., po.
The test system of assay [16] is Meyerozyma guilliermondii. Put plainly: In vitro evaluation of minimum inhibitory concentration against Candida guilliermondii 26. In kind it is functional. The gist of the method:
as §1

Assay [17] deals with Trichophyton benhamiae. The experiment in a line: In vitro evaluation of minimum inhibitory concentration against Trichophyton mentagrophytes 23. The format is functional, Arthroderma benhamiae. The gist of the method:
as §1

Assay [18] relates to Candida parapsilosis. The experiment in a line: In vitro evaluation of minimum inhibitory concentration against Candida parapsilosis 61. The format is functional. The gist of the method: as §1
Assay [19] relates to Candida albicans. The experiment in a line: In vivo evaluation of minimum inhibitory concentration against Candida albicans 60. The format is functional. The procedure, abridged: (§2)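 Broth macrodilution MIC following NCCLS M27-P, in RPMI-1640 buffered with 0.165 M MOPS. Fluconazole was dissolved in water and other drugs in DMSO. C. parapsilosis ATCC 22019 served as the reference strain in every run. MIC was the lowest concentration giving turbidity at or below the 80% inhibition standard.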

Assay [20] relates to Candida albicans. Put plainly: In vitro evaluation of minimum inhibitory concentration against Candida albicans 76. In kind it is functional. The procedure, abridged: as §1
Assay [21] concerns Aspergillus niger. The experiment in a line: In vitro evaluation of minimum inhibitory concentration against Aspergillus niger 18. In kind it is functional. The note with it: Aspergillus niger; read-out: MIC. The gist of the method: as §1
Assay [22] has as its system Candida albicans. The experiment in a line: In vivo evaluation of minimum inhibitory concentration against Candida albicans 406. Particulars: Candida albicans; read-out: MIC. In kind it is functional. The procedure, abridged: as §2
The test system of assay [23] is Aspergillus fumigatus. Put plainly: In vitro evaluation of minimum inhibitory concentration against Aspergillus fumigatus 33. The format is functional. Particulars: Aspergillus fumigatus; read-out: MIC. The procedure, abridged:
as §1

The subject of assay [24] is Nakaseomyces glabratus. The experiment in a line: In vitro evaluation of minimum inhibitory concentration against Torulopsis glabrata 78. Particulars: Nakaseomyces glabratus; read-out: MIC. The format is functional. The procedure, abridged:
as §1

The subject of assay [25] is Aspergillus flavus. The experiment in a line: In vitro evaluation of minimum inhibitory concentration against Aspergillus flavus 19. In kind it is functional. The note with it: Aspergillus flavus; read-out: MIC. The procedure, abridged: as §1
[26] abbreviates: Candida tropicalis, read-out: MIC.
The mark [27] stands for this setting: Trichophyton rubrum, read-out: MIC.
Setting [28] is: Rhodotorula mucilaginosa, read-out: MIC.
Setting [29] is: Nannizzia gypsea, read-out: MIC.
[30] abbreviates: Microsporum canis, read-out: MIC.
The mark [31] stands for this setting: Pichia kudriavzevii, read-out: MIC.
[32] abbreviates: Kluyveromyces marxianus, read-out: MIC.
The mark [33] stands for this setting: Meyerozyma guilliermondii, read-out: MIC.
Setting [34] is: Trichophyton benhamiae, read-out: MIC.
Setting [35] is: Lodderomyces parapsilosis, read-out: MIC.
Setting [36] is: Candida albicans, read-out: MIC.

What is called MIC is the least concentration at which growth counts as inhibited. `C[C@H]1N(C(=O)c2ccc(C(F)(F)F)cc2)CCO[C@@]1(Cn1cncn1)c1ccc(F)cc1F` (racemic): the Survival in assay [1] (route oral, 2.5 mg/kg) turned out to be 100%; in [2], 10%; in assay [3] (route oral, 2.5 mg/kg), 90%; in [4] (route oral, 2.5 mg/kg), 100%; in assay [5] (route oral, 2.5 mg/kg), 90%; in assay [9] it was 0%. Also, the Survival in assay [10] (route oral, 1 mg/kg) was 80%; in [15] (route oral, 1 mg/kg), 70%. The MIC in assay [6] is 80 µg/mL (≈ 172 µM); in assay [7], 20 µg/mL (≈ 42.9 µM); in assay [8], 40 µg/mL (≈ 85.8 µM); in assay [11], 40 µg/mL (≈ 85.8 µM); in [12], 40 µg/mL (≈ 85.8 µM); in assay [13], 80 µg/mL (≈ 172 µM). Further, the MIC in [14] is 5 µg/mL (≈ 10.7 µM); in assay [16] it was 80 µg/mL (≈ 172 µM); in assay [17] it was 80 µg/mL (≈ 172 µM); in assay [18], 40 µg/mL (≈ 85.8 µM); in assay [19] it was 1.25 µg/mL (≈ 2.68 µM); in assay [20], 80 µg/mL (≈ 172 µM).
`C[C@H]1N(C(=O)c2ccc(C(F)(F)F)cc2)CC(=O)O[C@@]1(Cn1cncn1)c1ccc(F)cc1F` (racemic): the survival at 2.5 mg/kg in assay [1] came out at 100%; in [3] it was 95%; in assay [4], 100%; in assay [5] it was 70%. The Survival in [2] was found to be 30%; in assay [9], 0%. The MIC in assay [21], in assay [6] (setting [26]), in assay [7] (setting [27]), in assay [8] (setting [28]), in [11] (setting [29]) and in [12] (setting [30]) was over 80 µg/mL in each case. Besides, the minimal inhibitory concentration (MIC) in [13] (setting [31]) is over 80 µg/mL; in [14] (setting [32]), 80 µg/mL (≈ 167 µM); in [22], 40 µg/mL (≈ 83.3 µM); in assay [23] it was over 80 µg/mL; in assay [24], over 80 µg/mL; in [16] (setting [33]) it was over 80 µg/mL. For the same molecule, the minimal inhibitory concentration (MIC) in assay [17] (setting [34]) is over 80 µg/mL; in assay [25], over 80 µg/mL; in assay [18] (setting [35]), over 80 µg/mL; in assay [19] (setting [36]), 80 µg/mL (≈ 167 µM); in [20] (setting [36]), over 80 µg/mL. Moreover, the survival at 1 mg/kg in assay [10] was 95%; in assay [15] it was 85%.
Turning to `C[C@H]1N(C(=O)c2ccc(C(F)(F)F)cc2)C[C@H](O)O[C@@]1(Cn1cncn1)c1ccc(Cl)cc1Cl` (racemic), the survival at 2.5 mg/kg in assay [1], in assay [3], in assay [4] and in assay [5] was 100% in each case. Besides, the survival at 1 mg/kg in [2] (Mus sp., po) came out at 90%; in assay [9] (Mus sp., po), 70%; in assay [10], 100%; in [15] it was 100%. Also, the minimum inhibitory concentration (MIC) in assay [21] is over 80 µg/mL; in assay [6] (setting [26]), 20 µg/mL (≈ 38.8 µM); in assay [7] (setting [27]), 40 µg/mL (≈ 77.6 µM); in assay [8] (setting [28]), 2.5 µg/mL (≈ 4.85 µM); in assay [11] (setting [29]), 40 µg/mL (≈ 77.6 µM); in [12] (setting [30]), 40 µg/mL (≈ 77.6 µM). The MIC in [13] (setting [31]) came to 10 µg/mL (≈ 19.4 µM); in assay [14] (setting [32]), 0.15 µg/mL (≈ 0.291 µM); in assay [22], 0.63 µg/mL (≈ 1.22 µM); in assay [23], 20 µg/mL (≈ 38.8 µM); in assay [24], 20 µg/mL (≈ 38.8 µM); in assay [16] (setting [33]), 5 µg/mL (≈ 9.7 µM). The MIC in assay [17] (setting [34]) amounted to 40 µg/mL (≈ 77.6 µM); in assay [25] it was 20 µg/mL (≈ 38.8 µM); in assay [18] (setting [35]), 2.5 µg/mL (≈ 4.85 µM); in assay [19] (setting [36]) it was 1.25 µg/mL (≈ 2.43 µM); in [20] (setting [36]), 5 µg/mL (≈ 9.7 µM).
For `C[C@H]1N(C(=O)c2ccc(C(F)(F)F)cc2F)CC(=O)O[C@@]1(Cn1cncn1)c1ccc(F)cc1F` (racemic), the survival at 2.5 mg/kg was found to be 100% in assay [1], 100% in assay [3], 100% in assay [4] and 90% in [5]. The MIC is over 80 µg/mL in [21]; 80 µg/mL (≈ 161 µM) in [6] (setting [26]); over 80 µg/mL in [7] (setting [27]); over 80 µg/mL in assay [8] (setting [28]); over 80 µg/mL in [11] (setting [29]); over 80 µg/mL in [12] (setting [30]). Besides, the minimum inhibitory concentration (MIC) in assay [13] (setting [31]) was over 80 µg/mL; in [14] (setting [32]) it was 80 µg/mL (≈ 161 µM); in assay [22], 20 µg/mL (≈ 40.1 µM); in assay [23], over 80 µg/mL; in [24], over 80 µg/mL; in [16] (setting [33]), over 80 µg/mL. Also, the minimal inhibitory concentration (MIC) in assay [17] (setting [34]) is over 80 µg/mL; in assay [25] it was over 80 µg/mL; in [18] (setting [35]), 80 µg/mL (≈ 161 µM); in [19] (setting [36]), 20 µg/mL (≈ 40.1 µM); in assay [20] (setting [36]), 40 µg/mL (≈ 80.3 µM).
